# Screens as filed in PubChem.
# Cdc25B inh: inhibitors of Cdc25B phosphatase catalytic domain, primary screen, biochemical, OMFP fluorescence. M-phase inducer phosphatase 2 (Homo sapiens), P30305. recombinant Cdc25B, OMFP fluorescence Ex485/Em525. inhibition, %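 (compounds tested at 10 µM final in the well)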. 0.1% of 65,000 active; in the data active means inhibition above about 50%
# DUSP1 inh: MKP-1 phosphatase inhibitors, primary screen, biochemical, in vitro; Dual specificity protein phosphatase 1 (Homo sapiens), P28562; recombinant MKP-1, OMFP hydrolysis fluorescence; inhibition, %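 (compounds tested at a single concentration somewhere between 10 and 100 µM)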; 0.15% of 65,000 active; AID 374, 2006;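 active means inhibition above about 50%, limit read from the data; inconclusive means inhibition over screen mean plus 3 SD, below that limit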;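 further: 0% = DMSO max control wells and 100% = wells with enzyme stopped by NaOH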
# M1 agonist: M1 muscarinic receptor agonists, primary screen, CHO-M1 cells, Fluo-4 calcium, agonist mode; Muscarinic acetylcholine receptor M1; Fluo-4 calcium fluorescence; active compounds read high; B-score at 10 µM; 3% of 64,000 active;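 active means fluorescence rise, raw or as B-score row- and column-corrected plate score, outside the 99.7% band of its plate's samples, either direction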
# HEK293 NFkB inh: inhibitors of PMA/ionomycin-induced NF-kB reporter, primary screen, antigen receptor NF-kB inhibitor project, cell-based, HEK-293 luciferase reporter, luminescence; inhibition, % at 3 µM; HEK-293 NF-kB luciferase reporter; 0.21% of 62,000 active; AID 465, 2006;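 active means inhibition above the mean of all tested compounds plus 3 SD, cut at about 40% in these data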;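 further: 0% = stimulated DMSO wells and 100% = 10 µM reference inhibitor 5653914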
#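 Timing: 1 h pretreatment, 16 h stimulation, 37 °C; system: HEK-293 cells with stable firefly luciferase reporter driven by four HIV NF-kB elements; doses: 3 µM once, 0.30% DMSO; measured by: luciferase luminescence; control set: DMSO and 10 µM reference inhibitor; repeats: single test; reagent: PMA plus ionomycin mix as NF-kB-activating stimulus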
# HER2 expr 66K: inhibitors of Her2 protein expression, primary screen, SKBR-3 cells, AlphaScreen, 66K library | 0.69% of 65,000 active | SKBR-3 HER2 protein level, 18-24 h; active compounds read low | HER2 level % of control, % at 10 µM | Receptor tyrosine-protein kinase erbB-2 (Homo sapiens), P04626;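 active means HER2 level under 5% of the carrier-only control; inconclusive means no clear call, values can overlap the other calls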;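 further: 100% = DMSO carrier and 0% = 500 nM PU-H71 HSP90 inhibitor; lower value means stronger loss of Her2 protein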
# M1 antagonist: antagonists of rat M1 muscarinic receptor. CHO-M1 cells, Fluo-4 calcium, ACh EC80 antagonist mode; active compounds read low. B-score at 10 µM. 3.4% of 64,000 active. AID 628, 2007;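 active means calcium fluorescence response, raw or row-and-column corrected B-score, differing from the plate sample mean either way at a set confidence level, mostly lower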
# Target sequence (P08482 whole entry, looked up): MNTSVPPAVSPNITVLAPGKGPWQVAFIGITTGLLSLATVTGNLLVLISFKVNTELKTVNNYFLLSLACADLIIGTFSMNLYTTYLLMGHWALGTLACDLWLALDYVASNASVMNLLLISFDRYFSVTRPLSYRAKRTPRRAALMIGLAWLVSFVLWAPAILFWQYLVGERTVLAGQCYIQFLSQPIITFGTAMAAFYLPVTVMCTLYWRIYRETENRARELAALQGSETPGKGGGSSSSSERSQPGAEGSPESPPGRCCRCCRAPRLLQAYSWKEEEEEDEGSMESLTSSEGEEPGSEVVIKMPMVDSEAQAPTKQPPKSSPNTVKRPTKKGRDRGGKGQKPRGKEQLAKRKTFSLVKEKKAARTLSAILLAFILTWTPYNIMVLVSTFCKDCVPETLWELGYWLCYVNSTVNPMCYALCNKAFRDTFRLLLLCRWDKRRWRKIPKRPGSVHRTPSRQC
# M1 ag confirm: rat M1 muscarinic receptor agonists, confirmation, CHO-M1 cells, Fluo-4 calcium, duplicate retest; AID 1488, 2009; shares compounds with M1 agonist; fluorescence change (max-min) at 10 µM; Fluo-4 calcium fluorescence, agonist mode; actives lie on both sides; 19% of 1,700 active;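 active means fluorescence change differs from the solvent-only DMSO control mean at a set confidence level in both duplicate runs; inconclusive means differs from solvent-only control mean in just one of two runs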;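 further: an EC20 dose of acetylcholine follows compound addition during the same imaging run; raw fluorescence intensity difference in instrument units with no normalization to controls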
# M4 ag counter: agonist activity at rat M4 receptor, confirmation, counter-screen for M1 allosteric modulator project, cell-based, agonist mode. shares compounds with M1 agonist. AID 1741, 2009. CHO M4/Gqi5 cells, Fluo-4 calcium fluorescence; actives lie on both sides. 9% of 1,700 active. fluorescence change (max-min) at 10 µM;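 active means fluorescence change differing from the plate's solvent-only control wells at 99.7% confidence in both duplicates, whether higher or lower; inconclusive means differs from solvent controls in only one of two duplicates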
# An asterisk follows results filed as active; ? = inconclusive; / = no result shown. Rows were chosen to be rich in hits. Some 6.8% of all compounds tested hit in one or more screens of this group.
SMILES,Cdc25B inh,DUSP1 inh,M1 agonist,HEK293 NFkB inh,HER2 expr 66K,M1 antagonist,M1 ag confirm,M4 ag counter
COc1ccc(-n2c(O)c(/C=N/n3cnnc3)c3ccccc3c2=O)cc1,0,15,15*,11,123,-0.43,164*,138
CCCC(=O)Nc1ccc2oc(-c3ccncc3)nc2c1,5,-10,0.022,16,113,0.98,/,/
Cc1cc(C)n(-c2nc(NCC3CCCO3)c3c4c(sc3n2)COC(C)(C)C4)n1 (configuration not stated),3,4,3.4*,-4,69,-0.99,-18,-17
CS(=O)(=O)N1CCC(C(=O)Nc2ccc(Oc3ccccc3)cc2)CC1,-1,-6,3.2*,6,61,-0.53,?,-70
O=C1CN(C(=O)CCCc2c[nH]c3ccccc23)c2ccccc2N1,-10,14,-0.87,7,58,-0.25,/,/
Cc1ccc(-c2nn(C)c(=O)c3ccccc23)cc1S(=O)(=O)NCCN1CCOCC1,-2,0,-0.084,6,113,-0.52,/,/
CN(C)CCOC(=O)CCc1ccccc1,-7,-4,-0.93,4,116,-0.72,/,/
Cc1ccsc1-c1nc(CSCC(=O)N2CCN(c3ccccc3)CC2)c(C)o1,-15,2,5*,8,82,-2.5*,-39*,?
COc1ccc(-c2nnc(-c3ccc(Br)o3)o2)cc1OC,-8,4,1.5,3,188,0.67,/,/
Cc1ccnc(SCCn2c(N3CCN(c4ccccc4)CC3)nc3c2c(=O)[nH]c(=O)n3C)n1,-1,31,6.4*,14,78,0.053,-7.8,?
CCOc1cccc(C(=O)Nc2cccc(-c3nc4ncccc4o3)c2C)c1,-3,12,4.2*,8,112,0.11,?,-80*
COc1ccc(OC)c(S(=O)(=O)NCCc2ccccc2)c1,-4,-4,1.1,-3,106,0.14,/,/
CCOC(=O)COn1c(=O)c(-c2cccs2)[n+]([O-])c2ccccc21,8,3,88*,14,125,-0.076,800*,?
Cn1c(NCCO)nc2c(c1=O)C1(CCCCC1)Cc1ccccc1-2,-7,12,-0.39,6,100,-1.4,/,/
CCOc1ccc(S(=O)(=O)N(C)CCO)cc1-c1nc2c(C(C)(C)C)nn(C)c2c(=O)[nH]1,8,-13,5.6*,/,250,-1.8,-13,-33
CCOC(=O)N1CCN(C(=O)c2nn(-c3cc(OC)cc(OC)c3)c(=O)c3ccccc23)CC1,-1,20,6.4*,-2,95,0.38,-2.2,?
Cc1csc2ncc(C(=O)NC(C)c3ccccc3)c(=O)n12 (configuration not stated),-1,2,-1.4,1,77,-0.45,/,/
COc1ccc(N(C(=O)C(C)C)S(=O)(=O)c2ccc3c(c2)n(C)c(=O)n3C)cc1,3,19,-0.0095,9,108,0.29,/,/
CC1CCN(c2nc(-c3ccncc3)nc3ccccc23)CC1,-20,2,-0.88,-5,56,-0.68,/,/
Cc1ccc(S(=O)(=O)n2nc(-c3ccc(Cl)cc3)nc2NCc2ccco2)cc1,2,7,26*,18,106,-0.38,-9.4,-30
CCn1c(C(=O)N2CCC(C(=O)NCCCSC3CCCCC3)CC2)cc2sccc21,-18,10,2.5*,2,68,0.092,-19*,-49
